Bioassay records as filed in PubChem BioAssay.
In the library only some 3.7% were active in any assay of this set; here they are far more common.
KCNQ1 act: potentiates or activates the human KCNQ1 potassium channel; CHO-K1 KCNQ1, thallium flux FluxOR fluorescence; active compounds read high; B-score at 10 µM; actives 0.35% (n = 310,000); AID 2648;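 active = fluorescence ratio B-score, a plate-corrected score, at least three library SD, with initial intensity B-score within 5 SD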
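assay system = CHO-K1 cells stably expressing KCNQ1 | medium = assay buffer, equal DMSO in all wells | timing = 37 °C overnight plating, 90-min dark dye load, 20-min compound pretreatment | measured by = kinetic FluxOR thallium fluorescence, 10-s 1-Hz baseline, 110-s post-stimulus read | measure = fluorescence change relative to baseline, converted to B score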
hERG protect: hERG (human) protection from proarrhythmic block. Q12809. CHO-hERG, FluxOR thallium flux, dofetilide IC70 present. activation (rescue from dofetilide block), less the hit threshold, % at 10 µM. actives 0.51% (n = 310,000). AID 1511;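 active = activation above the mean of controls blocked by dofetilide plus 5 SD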;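 note: thallium influx through hERG after potassium depolarization seen as dye fluorescence rise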
KCNK9 inh: inhibitors of human KCNK9 two-pore domain potassium channel; HEK293 KCNK9, FluxOR thallium flux fluorescence; active compounds read low; Q9NPC2; actives 1.2% (n = 310,000); AID 488922; B-score at 10 µM;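 active = ratio B-score over 3 SD below the library mean, with starting fluorescence within 5 SD of its mean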;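 note: negative B-score means less thallium flux so channel inhibition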
KCNQ1 inh: inhibitors of human KCNQ1 potassium channel. P51787. CHO-K1 KCNQ1, FluxOR thallium flux fluorescence; active compounds read high. B-score at 10 µM. actives 1.3% (n = 310,000). AID 2642;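 active = compounds whose thallium flux B-score, printed positive for inhibition, exceeds three library SD while starting fluorescence stays within three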;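 note: channel opened by potassium depolarization with thallium stimulus after 20 min compound exposure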
Kir21 inh: blocks the mouse Kir2.1 inward-rectifier potassium channel | P35561 | AID 1672 | B-score at 10 µM | HEK293-Kir2.1, FluxOR thallium flux fluorescence; active compounds read low | actives 0.85% (n = 310,000);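 active = fluorescence ratio B-score at or below minus 3 SD of library scores, with starting-brightness B-score within 2 SD, cut at about -4.2 in these data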;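 note: channel flux triggered by added potassium and thallium sulfate stimulus; B-score of peak minus minimum fluorescence over baseline after thallium stimulus; more negative B-score means stronger Kir2.1 block with less thallium influx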
Target sequence (P35561 whole entry, looked up): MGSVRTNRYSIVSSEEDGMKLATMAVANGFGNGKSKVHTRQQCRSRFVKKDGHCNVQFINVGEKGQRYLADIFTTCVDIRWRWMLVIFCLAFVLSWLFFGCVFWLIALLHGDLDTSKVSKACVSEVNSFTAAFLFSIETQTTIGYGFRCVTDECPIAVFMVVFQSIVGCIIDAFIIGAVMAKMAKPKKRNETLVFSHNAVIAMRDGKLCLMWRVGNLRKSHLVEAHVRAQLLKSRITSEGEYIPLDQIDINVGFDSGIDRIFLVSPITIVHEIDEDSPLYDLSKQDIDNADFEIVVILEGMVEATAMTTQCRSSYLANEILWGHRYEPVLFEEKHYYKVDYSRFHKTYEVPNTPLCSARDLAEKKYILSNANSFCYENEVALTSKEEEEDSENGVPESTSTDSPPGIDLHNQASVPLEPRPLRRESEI
KCNK3 inh: human KCNK3 channel inhibition, primary screen; B-score at 10 µM; O14649; CHO-KCNK3 thallium flux, FluxOR fluorescence; active compounds read low; actives 0.84% (n = 340,000);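 active = B-score under library mean minus 4 SD, starting fluorescence ratio at most library mean plus 5 SD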;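 note: more negative B-score means stronger inhibition of thallium flux through KCNK3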
Target sequence (O14649 whole entry, looked up): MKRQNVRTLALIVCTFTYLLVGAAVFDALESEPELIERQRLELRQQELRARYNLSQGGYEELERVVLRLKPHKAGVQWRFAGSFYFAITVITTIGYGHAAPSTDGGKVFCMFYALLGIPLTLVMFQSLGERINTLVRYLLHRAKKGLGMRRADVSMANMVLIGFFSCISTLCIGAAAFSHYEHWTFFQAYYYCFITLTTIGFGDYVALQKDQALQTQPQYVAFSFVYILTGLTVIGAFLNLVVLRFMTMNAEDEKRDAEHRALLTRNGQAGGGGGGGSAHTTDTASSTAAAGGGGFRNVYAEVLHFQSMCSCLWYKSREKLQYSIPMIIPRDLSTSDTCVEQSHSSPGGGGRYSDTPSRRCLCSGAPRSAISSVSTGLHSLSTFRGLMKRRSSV
KCNQ1 block val: confirmation of human KCNQ1 potassium channel inhibitors | shares compounds with KCNQ1 inh | actives 93% (n = 1,600) | inhibition, % at 10 µM | KCNQ1 cell line, FluxOR thallium flux fluorescence | AID 588353;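 active = primary screen active, with duplicate mean exceeding buffer control mean plus 3 SD of buffer wells, cut at about 28% in these data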
CHO KCNQ1 ctr: activity in parental CHO cells lacking KCNQ1 | shares compounds with KCNQ1 inh | parental CHO-K1, FluxOR thallium flux fluorescence ratio; active compounds read low; zero means no signal rise above baseline | fluorescence ratio (Tl flux) at 10 µM | actives 21% (n = 1,600) | AID 588366;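 active = mean of duplicate thallium-flux fluorescence ratios in parental host cells more than 5 SD below the buffer control mean, cut at about 0.38 in these data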;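 note: ratio is peak minus minimum fluorescence divided by baseline fluorescence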
KCNQ1 APC inh: blocks human KCNQ1 current in automated patch clamp | shares compounds with KCNQ1 inh | KCNQ1-CHO cells | calls only at 10 µM | actives 20% (n = 490) | AID 624120;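 active = KCNQ1 current drop exceeding 3 SD of negative control wells, seen in both duplicate runs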;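 note: steady state current during a 2 s step from -80 to +40 mV; negative values mean current inhibition and positive values mean potentiation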
KCNQ2 inh: selectivity of KCNQ1 inhibitors: inhibition of rat KCNQ2 channel. shares compounds with KCNQ1 inh. KCNQ2 cells, FluxOR thallium flux fluorescence. inhibition, % at 10 µM. actives 71% (n = 1,600). AID 651746;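 active = mean percent inhibition of the KCNQ2 thallium signal more than 5 SD above the buffer-only control wells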;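 note: KCNQ2 expressed in CHO cells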
KCNQ1-KCNE1 inh: KCNQ1 inhibitor that also blocks human KCNQ1/KCNE1 channel; shares compounds with KCNQ1 inh; KCNQ1/KCNE1 cells, FluxOR thallium flux fluorescence; inhibition, % at 10 µM; actives 77% (n = 1,600);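 active = mean percent inhibition of duplicate wells above the buffer-only control mean plus 3 SD of those controls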
Large screens that a line does not name were inactive (follow-up assays come after a bar, where shown).

O=C(Nc1ccc(Br)cc1)Nc1ccccc1F	KCNQ1 inh 7 | KCNQ1 block val 52 | CHO KCNQ1 ctr inactive | KCNQ2 inh inactive | KCNQ1-KCNE1 inh inactive
CCOC(=O)CNc1nc(C(C)(C)C)nc2c1nnn2Cc1ccccc1	none
c1ccc2c(c1)ccn2CCCN1CCCCC1	none (no result: KCNQ1 act, hERG protect, KCNK9 inh, KCNQ1 inh, Kir21 inh)
Cc1ccccc1C(=O)N[C@H](C(=O)OCC(=O)NC1CC1)C(C)C	none (no result: KCNQ1 act, hERG protect, KCNK9 inh, KCNQ1 inh, Kir21 inh)
CN1C2CCC1/C(=C/c1cccn1C)C(=O)/C2=C\c1cccn1C	KCNQ1 inh 17 | KCNQ1 block val active | CHO KCNQ1 ctr 0.14 | KCNQ2 inh inactive | KCNQ1-KCNE1 inh inactive
CCOC(=O)Nc1ccc2c(c1)N(C(=O)CN1CCN(C)CC1)c1ccccc1S2	KCNQ1 inh 9 | KCNQ1 block val inactive | CHO KCNQ1 ctr inactive | KCNQ2 inh inactive | KCNQ1-KCNE1 inh 57%
COc1cc2ncc(C(=O)c3ccccc3)c(N3CCN(Cc4ccccc4)CC3)c2cc1OC	none
Cc1nc2c(-c3ccccc3)c(C)nn2c(N)c1-c1ccccc1	KCNQ1 inh 7 | KCNQ1 block val active | CHO KCNQ1 ctr inactive | KCNQ1 APC inh inactive | KCNQ2 inh inactive | KCNQ1-KCNE1 inh inactive
Cc1ccc(Cl)cc1N1CCN(C(=O)COc2ccc3c(c2)CCC3)CC1	KCNQ1 inh 7 | KCNQ1 block val 118 | CHO KCNQ1 ctr inactive | KCNQ1 APC inh inactive | KCNQ2 inh 121% | KCNQ1-KCNE1 inh 170%
O=C(NCc1ccccc1)c1cccc(COc2cccc(Cl)c2)c1	KCNQ1 inh 8, KCNK3 inh -11 | KCNQ1 block val 126 | CHO KCNQ1 ctr 0.35 | KCNQ2 inh 95% | KCNQ1-KCNE1 inh 156%
CCC1=C(OC(=O)N(CC)CC)N2C(=O)OC(=NCc3ccccc3)[C@]2(C)[C@H]2C1=CC[C@H]1C(=O)N(CC(=O)OC)C(=O)[C@H]12	none
CCCc1cc(C(=O)Nc2ccc(C(=O)c3ccc(C)cc3)cc2)n(C)n1	KCNQ1 inh 11 | KCNQ1 block val 170 | CHO KCNQ1 ctr 0.36 | KCNQ2 inh 140% | KCNQ1-KCNE1 inh active
Cc1nn(-c2cc(N3CCCCCC3)ccc2[N+](=O)[O-])c(=O)c2ccccc12	none
CCn1nc(C)cc1-c1nnc(SCC(=O)Nc2ccccc2)n1CCCOC	none
CCOC(=O)C(=NCC1CCCO1)NNc1ccccc1Cl (configuration not stated)	none
CCOC(=O)Cc1csc(NC(=S)NC(=O)c2ccc([N+](=O)[O-])cc2)n1	none
CCN1C(=O)[C@H]2[C@@H](c3ccc(-c4ccc(OC)cc4)c(OC)c3)N[C@@](CC(C)C)(C(=O)OC)[C@H]2C1=O	none (no result: KCNQ1 act, hERG protect, KCNK9 inh, KCNQ1 inh, Kir21 inh)
O=C(c1cc(-c2ccccc2)nc2ccccc12)N1CCN(C2CCS(=O)(=O)C2)CC1 (configuration not stated)	none (no result: KCNQ1 act, hERG protect, KCNK9 inh, KCNQ1 inh, Kir21 inh)
CC1CC(C)CN(S(=O)(=O)c2ccc(NC(=O)c3ccc(=O)[nH]c3)cc2)C1 (configuration not stated)	none (no result: KCNQ1 act, hERG protect, KCNK9 inh, KCNQ1 inh, Kir21 inh)
Cc1ccccc1CSc1ccc(-c2ccc3c(c2)OCO3)nn1	KCNQ1 inh 7 | KCNQ1 block val 132 | CHO KCNQ1 ctr 0.36 | KCNQ2 inh 106% | KCNQ1-KCNE1 inh 156%
CS(=O)(=O)N(C(=O)NC(=O)NC12CC3CC(CC(C3)C1)C2)C1CCCCC1	none
CCN(CC)C(C(=O)NC1CCCCC1)c1ccc(C)cc1 (configuration not stated)	KCNQ1 inh 7 | KCNQ1 block val 75 | CHO KCNQ1 ctr inactive | KCNQ2 inh 65% | KCNQ1-KCNE1 inh 110%
N#Cc1ccc(NC(=O)Nc2ccc(Cl)cc2)cc1	KCNQ1 inh 6 | KCNQ1 block val inactive | CHO KCNQ1 ctr inactive | KCNQ2 inh inactive | KCNQ1-KCNE1 inh inactive
O=S(=O)(c1ccc(Cl)cc1)N1CCN(S(=O)(=O)N2CCCCCC2)CC1	none
COC(=O)c1ccc([C@H](NC(=O)c2ccco2)[C@]2(C)C[C@H]2C2CCCCC2)cc1	KCNQ1 inh 6 | KCNQ1 block val 122 | CHO KCNQ1 ctr 0.34 | KCNQ2 inh 107% | KCNQ1-KCNE1 inh 168%
CCOC(=O)c1ccc(Oc2nc(N(C)C)nc(N(C)C)n2)cc1	none
COc1cccc(NC(=O)c2nc(S(C)(=O)=O)ncc2Cl)c1	KCNQ1 inh 7, Kir21 inh -6.3 | KCNQ1 block val inactive | CHO KCNQ1 ctr inactive | KCNQ2 inh inactive | KCNQ1-KCNE1 inh 52%
CCOc1ccc(C(=O)N2CCN(S(=O)(=O)c3cccs3)CC2)c(OCC)c1	none
Cc1cc(OCC(=O)Nc2ccncc2)ccc1Br	KCNQ1 inh 13 | KCNQ1 block val 72 | CHO KCNQ1 ctr inactive | KCNQ2 inh inactive | KCNQ1-KCNE1 inh inactive
COc1cc(NC(=O)c2ccno2)cc(C(=O)Nc2cccc(C(F)(F)F)c2)c1	KCNQ1 inh 9 | KCNQ1 block val 110 | CHO KCNQ1 ctr 0.35 | KCNQ2 inh 100% | KCNQ1-KCNE1 inh 163%
CCn1c(=S)sc2c(=O)[nH]c(SCC(=O)Nc3cc(OC)ccc3OC)nc21	KCNQ1 inh 10 | KCNQ1 block val 66 | CHO KCNQ1 ctr inactive | KCNQ2 inh inactive | KCNQ1-KCNE1 inh 89%
C=CCNc1ncnc2c1[nH]c1ccc(Cl)cc12	KCNQ1 inh 7 | KCNQ1 block val 84 | CHO KCNQ1 ctr inactive | KCNQ2 inh inactive | KCNQ1-KCNE1 inh inactive
CC(C)(C)c1ccc(S(=O)(=O)/N=C2\C=C(NS(=O)(=O)c3ccccc3)C(=O)c3ccccc32)cc1	KCNK9 inh -7, KCNQ1 inh 8 | KCNQ1 block val 70 | CHO KCNQ1 ctr inactive | KCNQ2 inh 77% | KCNQ1-KCNE1 inh 142%
CCOC(=O)C1=C(C)NC(C)=C(C(=O)OCC)C1c1ccc(C)o1	none
CCn1c(=N)n(CC(O)c2ccccc2)c2ccccc21 (configuration not stated)	none
COc1ccc(-c2c(-c3ccccc3OC)oc3ccccc23)cc1F	none (no result: KCNQ1 act, hERG protect, KCNK9 inh, KCNQ1 inh, Kir21 inh)
Cc1ccc(C2(CCNS(=O)(=O)c3ccc(C)cc3)CCOC(C(C)C)C2)cc1 (configuration not stated)	KCNQ1 inh 8 | KCNQ1 block val 94 | CHO KCNQ1 ctr inactive | KCNQ1 APC inh inactive | KCNQ2 inh 83% | KCNQ1-KCNE1 inh 98%
CNC[C@H]1Oc2c(NS(=O)(=O)c3ccccc3)cccc2C(=O)N([C@H](C)CO)C[C@@H]1C	none (no result: KCNQ1 act, hERG protect, KCNK9 inh, KCNQ1 inh, Kir21 inh)
